Series [1] deals with Rattus norvegicus. Description: Antialzheimer activity in Sprague-Dawley rat assessed as amyloid beta 42 level in brain at 10 mg/kg, po at 4 hrs by ELISA relative to control. Format: functional. Summed up: (§1)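 Male Sprague-Dawley rats (180-220 g), fasted overnight, were given 10 mg/kg by gastric intubation as a 5 mg/mL suspension in 0.5% methocellulose. At 2, 4, 7 and 25 h, 50 μL CSF was taken from the cisterna magna under isoflurane, then brain was collected. Aβ37/38/40/42 were measured by MesoScale Discovery sandwich immunoassays. Results are mean % change versus T = 0 h, n = 5.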
(An ELISA detects its analyte on a solid surface through an enzyme-linked reagent.)

Series [2] can be described thus: Plasma concentration in Sprague-Dawley rat at 10 mg/kg, po at 7 hrs by LC-MS/MS analysis. Also on record: dose 10 mg/kg, route oral. It counts as ADME, organism-based. The procedure, abridged: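 Overnight-fasted male Sprague-Dawley rats (180–220 g) were given 10 mg/kg by gastric intubation of a 5 mg/mL suspension in 0.5% methocellulose. Blood was collected after decapitation at 2, 4, 7 and 25 h under isoflurane anaesthesia. Plasma compound was measured as in the mouse assay, n = 5.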

Series [3] is described as follows: Inhibition of notch processing up to 10 uM.
The test system of series [4] is Rattus norvegicus. Briefly: Antialzheimer activity in Sprague-Dawley rat assessed as amyloid beta 40 level in CSF at 10 mg/kg, po at 4 hrs by ELISA relative to control. It counts as functional. The procedure, abridged: as §1
The subject of series [5] is Mus musculus. Briefly: Antialzheimer activity in CD1 mouse assessed as reduction in amyloid beta 42 level in brain at 30 mg/kg, po at 4 hrs by ELISA relative to control. It counts as functional. The procedure, abridged: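 Screening used fasted male CD1 mice dosed once orally at 30 mg/kg as a suspension in 20% Captisol in water. Mice were killed at 4 h. Aβ42 in the DEA-soluble hemisphere extract was measured by sandwich ELISA. Values are the mean of at least six animals, as % lowering versus untreated mice; a reduction above 20% counts as significant.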

A short description of series [6]: Drug uptake in CD1 mouse brain at 10 mg/kg, po at 8 hrs by LC-MS/MS analysis. Format: ADME, organism-based. Also on record: dose 10 mg/kg, route oral. The note with it: read-out: Drug uptake. The procedure, abridged: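 Overnight-fasted male CD1 mice received one oral dose (10 or 30 mg/kg) in 20% Captisol. After sacrifice, the left brain hemisphere was stored at −18 °C. Compound level was quantified by a qualified LC-MS/MS method, alongside EDTA plasma spun at 1900g, 4 °C. n = 4 per time point.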

Series [7] is described as follows: Oral bioavailability in Sprague-Dawley rat at 10 mg/kg. The note with it: in vivo. It counts as ADME, organism-based.
In series [8] the test system is Mus musculus. Description: Reduction in total amyloid beta level in CD1 mouse at 30 mg/kg, po at 4 hrs by ELISA relative to control. Format: functional, organism-based. The arrangement: dose 30 mg/kg. Summed up: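 Overnight-fasted male CD1 Swiss SPF mice were given a single oral dose as a suspension in 20% Captisol in water. Brains were taken at 4 h and the right hemisphere homogenized in 0.4% DEA/50 mM NaCl with protease inhibitors, then spun at 221300g for 50 min. The neutralized supernatant was read by Aβtotal ELISA (capture JRF/rAβ/2, biotinylated 4G8, streptavidin-peroxidase, QuantaBlu, ex 320/em 420 nm). Values are % change versus untreated animals, n ≥ 6.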

A further series addresses Cytochrome P450 2C9 (Homo sapiens, UniProt P11712). Description: Inhibition of CYP2C9 in human liver microsomes using tolbutamide as substrate. It counts as ADME, Microsome. Background: Liver microsomes are vesicles of endoplasmic reticulum, rich in cytochrome P450 enzymes.
For series [9], the system named is Rattus norvegicus. Briefly: Antialzheimer activity in Sprague-Dawley rat assessed as amyloid beta 37 level in CSF at 10 mg/kg, po at 4 hrs by ELISA relative to control. Format: functional. Summed up:
as §1

The nature of series [10]: Plasma concentration in beagle dog at 20 mg/kg, po at 24 hrs. Format: ADME, organism-based, Canis lupus familiaris. The arrangement: dose 20 mg/kg, route oral.
Series [11] deals with Rattus norvegicus. Briefly: Antialzheimer activity in Sprague-Dawley rat assessed as amyloid beta 42 level in CSF at 10 mg/kg, po at 25 hrs by ELISA relative to control. Format: functional. Summed up: as §1
Series [12] in a line: Fraction unbound in human plasma. Format: ADME, cell-free.
Series [13] can be described thus: Thermodynamic solubility in buffer at pH 4. It counts as physicochemical. To be noted: read-out: Therm_solubility. Summed up: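 Thermodynamic solubility was measured in pH 4.0 and pH 7.4 buffers, 0.01 N HCl, and fasted-state and fed-state simulated intestinal fluids (FaSSIF, FeSSIF). Results are in […].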
The subject of series [14] is Mus musculus. Description: Inhibition of gamma-secretase in CD1 mouse assessed as total amyloid beta level in brain at 30 mg/kg, po at 8 hrs by ELISA relative to control. Format: functional. Also on record: scale not given: the % may be the effect or the level left. Summed up:
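Fasted male CD1 SPF mice were dosed orally at 10 or 30 mg/kg in 20% Captisol. Right hemisphere was homogenized in 0.4% DEA/50 mM NaCl and the high-speed supernatant neutralized. Aβtotal ELISA used N-terminal JRF/rAβ/2 capture, biotinylated 4G8 and streptavidin-peroxidase, then a fluorogenic substrate (ex 320/em 420 nm). Standards spanned 10000–0.3 pg/mL. Values are % change vs T = 0 h, n = 4.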

A further series relates to Liver microsomes. Description: Drug metabolism in human liver microsome assessed as reactive metabolite formation by gultathione-trapping assay. Format: ADME.
In series [15] the test system is Rattus norvegicus. Description: Antialzheimer activity in Sprague-Dawley rat assessed as amyloid beta 40 level in brain at 10 mg/kg, po at 25 hrs by ELISA relative to control. It counts as functional. Summed up: as §1
The next series has as its target Gamma-secretase. Description: Modulation of gamma-secretase in human SK-N-BE(2) cells expressing wild type APP 695 assessed as reduction in amyloid beta 42 level after overnight incubation by sandwich immunoassay. Format: cell-based. Summed up: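 SK-N-BE(2) cells carrying wild-type APP695, plated at 10⁴ cells/well in Ultraculture with glutamine, NEAA, penicillin/streptomycin plus test compound at a range of concentrations. Incubated overnight at 37 °C, 5% CO₂. Supernatant Aβ42 measured by AlphaLisa sandwich immunoassay (JRF/cAβ42/26 capture, biotinylated JRF/AβN/25). IC50 derived from % of maximal Aβ42 without compound. Mean of at least three determinations.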

The subject of series [16] is Rattus norvegicus. Briefly: Antialzheimer activity in Sprague-Dawley rat assessed as amyloid beta 40 level in brain at 10 mg/kg, po at 4 hrs by ELISA relative to control. It counts as functional. Summed up: as §1
For the next series, the target named is Cytochrome P450 3A4 (Homo sapiens, UniProt P08684). Briefly: Inhibition of CYP3A4 in human liver microsomes using testosterone as substrate. Format: ADME, Microsome.
Series [17] deals with Rattus norvegicus. Description: Antialzheimer activity in Sprague-Dawley rat assessed as amyloid beta 38 level in CSF at 10 mg/kg, po at 25 hrs by ELISA relative to control. It counts as functional. The procedure, abridged: as §1
The test system of series [18] is Canis familiaris. Briefly: Antialzheimer activity in beagle dog assessed as amyloid beta 42 level in cerebrospinal fluid at 20 mg/kg, po at 8 hrs by ELISA relative to control.
Series [19] relates to Canis familiaris. Briefly: Antialzheimer activity in beagle dog assessed as amyloid beta 42 level in cerebrospinal fluid at 20 mg/kg, po at 4 hrs by ELISA relative to control.
The target in another series is Cytochrome P450 2D6 (Homo sapiens, UniProt P10635). Description: Inhibition of CYP2D6 in human liver microsomes using dextrometorphan as substrate. It counts as ADME, Microsome.

The source of these data is ChEMBL document CHEMBL2176900, “Design and synthesis of a novel series of bicyclic heterocycles as potent γ-secretase modulators” (J Med Chem, 2012).

The structures appear in SMILES notation. Active and inactive are the calls of the source. The calls are words filed in the database; no cut-off is given here.

Sequence of Cytochrome P450 2C9 (P11712 whole entry): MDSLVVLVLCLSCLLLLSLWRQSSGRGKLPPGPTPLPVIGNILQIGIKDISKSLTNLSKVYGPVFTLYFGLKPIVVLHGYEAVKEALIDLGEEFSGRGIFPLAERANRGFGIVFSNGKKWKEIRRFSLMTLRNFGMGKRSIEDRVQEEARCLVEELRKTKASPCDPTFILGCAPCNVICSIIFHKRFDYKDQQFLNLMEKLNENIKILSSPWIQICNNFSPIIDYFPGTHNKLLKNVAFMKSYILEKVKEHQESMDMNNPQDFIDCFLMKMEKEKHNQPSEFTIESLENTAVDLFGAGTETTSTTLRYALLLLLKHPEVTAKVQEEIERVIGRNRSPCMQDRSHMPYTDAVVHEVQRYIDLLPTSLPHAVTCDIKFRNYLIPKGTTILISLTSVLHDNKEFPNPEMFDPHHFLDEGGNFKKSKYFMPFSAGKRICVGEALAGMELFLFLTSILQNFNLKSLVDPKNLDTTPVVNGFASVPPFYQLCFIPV
Sequence of Cytochrome P450 2D6 (P10635 whole entry): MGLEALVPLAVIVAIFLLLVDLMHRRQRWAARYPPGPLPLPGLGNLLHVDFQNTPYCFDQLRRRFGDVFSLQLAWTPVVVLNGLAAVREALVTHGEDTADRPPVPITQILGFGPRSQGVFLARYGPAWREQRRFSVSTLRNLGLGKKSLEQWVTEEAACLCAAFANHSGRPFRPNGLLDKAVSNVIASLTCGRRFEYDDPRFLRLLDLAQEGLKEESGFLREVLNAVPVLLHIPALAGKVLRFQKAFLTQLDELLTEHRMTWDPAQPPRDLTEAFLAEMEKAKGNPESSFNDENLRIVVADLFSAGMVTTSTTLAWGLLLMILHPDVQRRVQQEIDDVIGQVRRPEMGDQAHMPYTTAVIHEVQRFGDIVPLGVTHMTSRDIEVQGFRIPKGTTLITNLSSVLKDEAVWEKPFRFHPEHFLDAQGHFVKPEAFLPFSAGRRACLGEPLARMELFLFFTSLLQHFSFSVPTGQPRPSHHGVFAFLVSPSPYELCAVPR
Sequence of Cytochrome P450 3A4 (P08684 whole entry): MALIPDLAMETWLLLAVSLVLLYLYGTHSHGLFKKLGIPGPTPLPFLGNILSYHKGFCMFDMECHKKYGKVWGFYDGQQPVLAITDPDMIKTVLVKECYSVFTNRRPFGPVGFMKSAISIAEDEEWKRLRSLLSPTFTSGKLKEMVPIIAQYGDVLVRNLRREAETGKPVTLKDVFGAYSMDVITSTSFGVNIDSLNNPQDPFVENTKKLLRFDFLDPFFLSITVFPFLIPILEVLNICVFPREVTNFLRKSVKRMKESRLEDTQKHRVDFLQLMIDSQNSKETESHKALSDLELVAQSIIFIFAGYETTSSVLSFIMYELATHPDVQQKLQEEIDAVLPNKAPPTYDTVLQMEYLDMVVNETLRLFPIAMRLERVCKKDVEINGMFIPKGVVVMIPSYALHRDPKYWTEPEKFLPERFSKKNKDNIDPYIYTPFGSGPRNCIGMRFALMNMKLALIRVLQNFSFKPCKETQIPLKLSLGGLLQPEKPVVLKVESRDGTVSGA

What is called inhibition in vivo is the relative decrease from the control value, in per cent. For orientation: bioavailability means the share of a dose that reaches the circulation, judged against a reference dose that is usually intravenous. The term IC50 denotes the concentration that gives 50% inhibition. Usually fraction unbound stands for the share of the substance not bound to proteins or other matrix. Turning to `COc1nc(Nc2cccc3c2nc(-c2ccc(F)cc2)n3C)ccc1-n1cnc(C)c1`, the Activity in the series on Rattus norvegicus [1] turned out to be 64%; in the series on Rattus norvegicus [4] it was 60%; with Rattus norvegicus [9] it was 955%; with Rattus norvegicus [11], 89%; in the series with Mus musculus [14] it was 83%; in the series on Rattus norvegicus [15], 107%. For the same compound, the Activity in the series with Rattus norvegicus [16] amounted to 64%; in the series with Rattus norvegicus [17], 110%; in the series on Canis familiaris [18] it was 52%; in the series with Canis familiaris [19] it was 81%. Further, the concentration at 7 h in series [2] turned out to be 4000 nM. In addition, in [3], the inhibition result is “inactive”. For the same compound, the inhibition in vivo at 30 mg/kg in the series with Mus musculus [5] was 62%. Also, the concentration at 8 h in series [6] amounted to 1900 nM. The same compound registered a bioavailability in series [7] of 95%. Also, in the series on Mus musculus [8], the result was inactive. The IC50 against Cytochrome P450 2C9 was determined as 21.9 µM; at Gamma-secretase it was 0.016 µM; against Cytochrome P450 3A4, 2.9 µM; against Cytochrome P450 2D6 it was 3.6 µM. Further, the concentration at 24 h in [10] is 40 nM. Moreover, the fraction unbound in [12] amounted to 0.0013. Besides, the solubility thermodynamic in series [13] was below 1 µg/mL. In addition, the Drug metabolism entry with Liver microsomes is “Not Active”.
